Assay results published in ChEMBL document CHEMBL2021913, “Synthesis and biological evaluation of some novel thiazole substituted benzotriazole derivatives” (2012).
In brackets after ≈: the same amount, converted by molar mass. Activity calls are given as the source filed them. The rule behind the calls is not given here.

Legend:
Assay type in all cases: functional
[1] = test system: Staphylococcus aureus; test: Antimicrobial activity against Staphylococcus aureus 2079 at 35 degC after 18 to 24 hrs by NCCLS method based antimicrobial assay; conditions: for MBC: read-out: MBC99.9
[2] = test system: Candida albicans; test: Antimicrobial activity against Candida albicans 3471 at 35 degC after 48 hrs by CLSI method based antimicrobial assay; conditions: Candida albicans, 3471, 48 h; for MFC: read-out: MFC99.9
In short: (§1)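 Broth microdilution following CLSI guidelines over 256 to 1 µg/mL. MIC90 is the lowest concentration completely inhibiting growth. For MFC, 0.1 mL from each tube spread on agar and CFU counted after 48 h at 35 °C; MFC is lowest concentration killing 99.9% of inoculum. MFC/MIC ratio calculated: […], ≤4 as fungicidal.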

[3] = test system: Pseudomonas aeruginosa; test: Antimicrobial activity against Pseudomonas aeruginosa 2036 at 128 ug/disc at 35 degC after 24 hrs by agar-well diffusion assay; conditions: for zone of inhibition at 128 µg/disc: Pseudomonas aeruginosa, 2036, 24 h, read-out: DIZ
In short: (§2)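 Agar-well diffusion: 24 h bacterial cultures adjusted to 0.5 McFarland (1.5 × 10⁸ CFU/mL) and mixed into molten Mueller-Hinton agar before pouring. 6 mm wells punched and each filled with 50 µL of compound stock or control. Plates incubated 35 °C for 24 h. Zone of growth inhibition diameter measured with vernier caliper.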

[4] = test system: Aspergillus niger; test: Antimicrobial activity against Aspergillus niger 545 at 35 degC after 48 hrs by CLSI method based antimicrobial assay; conditions: Aspergillus niger, 545, 48 h; for MFC: read-out: MFC99.9; in short: as §1
[5] = test system: Staphylococcus aureus; test: Antimicrobial activity against Staphylococcus aureus 2079 at 128 ug/disc at 35 degC after 24 hrs by agar-well diffusion assay; conditions: for zone of inhibition at 128 µg/disc: Staphylococcus aureus, 2079, 24 h, read-out: DIZ; in short: as §2
[6] = test system: Pseudomonas aeruginosa; test: Antimicrobial activity against Pseudomonas aeruginosa 2036 at 35 degC after 18 to 24 hrs by NCCLS method based antimicrobial assay; conditions: for MBC: read-out: MBC99.9
[7] = test system: Candida albicans; test: Antimicrobial activity against Candida albicans 3471 at 128 ug/disc at 37 degC after 24 to 72 hrs by agar-well diffusion assay; conditions: read-out: DIZ
In short: (§3)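 Potato dextrose agar base plates overlaid with seeded agar cooled to 40 °C and inoculated with spores from 10-day cultures, final 1 × 10⁶ spores/mL. Compounds dissolved in DMSO at 128 µg/mL and applied on 6 mm filter-paper discs placed on chilled seeded medium. Nystatin positive control, DMSO negative control. Incubation 24–72 h at 37 °C. Inhibition zone diameter read by vernier caliper.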

[8] = test system: Escherichia coli; test: Antimicrobial activity against Escherichia coli 2109 at 128 ug/disc at 35 degC after 24 hrs by agar-well diffusion assay; conditions: for zone of inhibition at 128 µg/disc: Escherichia coli, 2109, 24 h, read-out: DIZ; in short: as §2
[9] = test system: Aspergillus niger; test: Ratio of MFC99.9 to MIC90 for Aspergillus niger 545 at 35 degC after 48 hrs by CLSI method based antimicrobial assay; in short: as §1
[10] = test system: Escherichia coli; test: Antimicrobial activity against Escherichia coli 2109 at 35 degC after 18 to 24 hrs by NCCLS method based antimicrobial assay; conditions: for MBC: read-out: MBC99.9
[11] = test system: Candida albicans; test: Ratio of MFC99.9 to MIC90 for Candida albicans 3471 at 35 degC after 48 hrs by CLSI method based antimicrobial assay; in short: as §1
[12] = test system: Bacillus subtilis; test: Antimicrobial activity against Bacillus subtilis 2250 at 128 ug/disc at 35 degC after 24 hrs by agar-well diffusion assay; conditions: for zone of inhibition at 128 µg/disc: Bacillus subtilis, 2250, 24 h, read-out: DIZ; in short: as §2
[13] = test system: Aspergillus niger; test: Antimicrobial activity against Aspergillus niger 545 at 128 ug/disc at 37 degC after 24 to 72 hrs by agar-well diffusion assay; conditions: read-out: DIZ; in short: as §3
[14] = test system: Bacillus subtilis; test: Antimicrobial activity against Bacillus subtilis 2250 at 35 degC after 18 to 24 hrs by NCCLS method based antimicrobial assay; conditions: for MBC: read-out: MBC99.9

## O=[N+]([O-])c1ccc(-c2csc(N/N=C(/Cn3nnc4ccccc43)c3ccc(F)cc3)n2)cc1
[1]
  MBC99.9: inactive
  MIC: inactive
[2]
  MIC: 32 µg/mL (≈ 67.6 µM)
  MFC: 64 µg/mL (≈ 135 µM)
[3]
  diameter of the inhibition zone (DIZ): inactive
[4]
  MIC: 32 µg/mL (≈ 67.6 µM)
  MFC: 128 µg/mL (≈ 270 µM)
[5]
  diameter of the inhibition zone (DIZ): inactive
[6]
  MBC99.9: inactive
  MIC: inactive
[7]
  zone of inhibition at 128 µg/disc: 18.7 mm
[8]
  diameter of the inhibition zone (DIZ): inactive
[9]
  Ratio: 4
[10]
  MBC99.9: inactive
  MIC: inactive
[11]
  Ratio: 2
[12]
  zone of inhibition at 128 µg/disc: 14.9 mm
[13]
  zone of inhibition at 128 µg/disc: 16.2 mm
[14]
  MIC: 128 µg/mL (≈ 270 µM)
  MBC: 256 µg/mL (≈ 541 µM)

## Fc1ccc(-c2csc(N/N=C(/Cn3nnc4ccccc43)c3ccc(Br)cc3)n2)cc1
[1]
  MBC99.9: inactive
  MIC: inactive
[2]
  MIC: 32 µg/mL (≈ 63.1 µM)
  MFC: 128 µg/mL (≈ 252 µM)
[3]
  zone of inhibition at 128 µg/disc: 19.8 mm
[4]
  MIC: 32 µg/mL (≈ 63.1 µM)
  MFC: 64 µg/mL (≈ 126 µM)
[5]
  diameter of the inhibition zone (DIZ): inactive
[6]
  MIC: 32 µg/mL (≈ 63.1 µM)
  MBC: 64 µg/mL (≈ 126 µM)
[7]
  zone of inhibition at 128 µg/disc: 16.8 mm
[8]
  zone of inhibition at 128 µg/disc: 18.7 mm
[9]
  Ratio: 2
[10]
  MIC: 128 µg/mL (≈ 252 µM)
  MBC: 128 µg/mL (≈ 252 µM)
[11]
  Ratio: 4
[12]
  diameter of the inhibition zone (DIZ): inactive
[13]
  zone of inhibition at 128 µg/disc: 17.6 mm
[14]
  MBC99.9: inactive
  MIC: inactive

## Clc1ccc(/C(Cn2nnc3ccccc32)=N\Nc2nc(-c3ccc(Br)cc3)cs2)cc1
[1]
  MBC99.9: inactive
  MIC: inactive
[2]
  MIC: 32 µg/mL (≈ 61.1 µM)
  MFC: 128 µg/mL (≈ 244 µM)
[3]
  diameter of the inhibition zone (DIZ): inactive
[4]
  MIC: 64 µg/mL (≈ 122 µM)
  MFC: 64 µg/mL (≈ 122 µM)
[5]
  diameter of the inhibition zone (DIZ): inactive
[6]
  MBC99.9: inactive
  MIC: inactive
[7]
  zone of inhibition at 128 µg/disc: 18 mm
[8]
  diameter of the inhibition zone (DIZ): inactive
[9]
  Ratio: 1
[10]
  MBC99.9: inactive
  MIC: inactive
[11]
  Ratio: 4
[12]
  zone of inhibition at 128 µg/disc: 13.8 mm
[13]
  zone of inhibition at 128 µg/disc: 15.2 mm
[14]
  MIC: 128 µg/mL (≈ 244 µM)
  MBC: 256 µg/mL (≈ 489 µM)

## Fc1ccc(/C(Cn2nnc3ccccc32)=N\Nc2nc(-c3cc(C(F)(F)F)cc(C(F)(F)F)c3)cs2)cc1
[1]
  MIC: 128 µg/mL (≈ 227 µM)
  MBC: 128 µg/mL (≈ 227 µM)
[2]
  MIC: 32 µg/mL (≈ 56.7 µM)
  MFC: 64 µg/mL (≈ 113 µM)
[3]
  diameter of the inhibition zone (DIZ): inactive
[4]
  MIC: 32 µg/mL (≈ 56.7 µM)
  MFC: 128 µg/mL (≈ 227 µM)
[5]
  zone of inhibition at 128 µg/disc: 19.2 mm
[6]
  MBC99.9: inactive
  MIC: inactive
[7]
  zone of inhibition at 128 µg/disc: 17.4 mm
[8]
  diameter of the inhibition zone (DIZ): inactive
[9]
  Ratio: 4
[10]
  MBC99.9: inactive
  MIC: inactive
[11]
  Ratio: 2
[12]
  zone of inhibition at 128 µg/disc: 24.1 mm
[13]
  zone of inhibition at 128 µg/disc: 17.5 mm
[14]
  MIC: 32 µg/mL (≈ 56.7 µM)
  MBC: 64 µg/mL (≈ 113 µM)

## Fc1ccc(-c2csc(N/N=C(/Cn3nnc4ccccc43)c3ccc(Cl)cc3)n2)cc1
[1]
  MIC: 64 µg/mL (≈ 138 µM)
  MBC: 32 µg/mL (≈ 69.1 µM)
[2]
  MIC: 16 µg/mL (≈ 34.6 µM)
  MFC: 64 µg/mL (≈ 138 µM)
[3]
  zone of inhibition at 128 µg/disc: 14.3 mm
[4]
  MIC: 16 µg/mL (≈ 34.6 µM)
  MFC: 32 µg/mL (≈ 69.1 µM)
[5]
  zone of inhibition at 128 µg/disc: 24.7 mm
[6]
  MIC: 128 µg/mL (≈ 276 µM)
  MBC: 256 µg/mL (≈ 553 µM)
[7]
  zone of inhibition at 128 µg/disc: 21.3 mm
[8]
  zone of inhibition at 128 µg/disc: 17.6 mm
[9]
  Ratio: 2
[10]
  MIC: 64 µg/mL (≈ 138 µM)
  MBC: 128 µg/mL (≈ 276 µM)
[11]
  Ratio: 4
[12]
  zone of inhibition at 128 µg/disc: 16.9 mm
[13]
  zone of inhibition at 128 µg/disc: 20.1 mm
[14]
  MIC: 128 µg/mL (≈ 276 µM)
  MBC: 128 µg/mL (≈ 276 µM)

## Fc1ccc(/C(Cn2nnc3ccccc32)=N\Nc2nc(-c3ccc(F)cc3)cs2)cc1
[1]
  MIC: 64 µg/mL (≈ 143 µM)
  MBC: 128 µg/mL (≈ 287 µM)
[2]
  MIC: 16 µg/mL (≈ 35.8 µM)
  MFC: 32 µg/mL (≈ 71.7 µM)
[3]
  zone of inhibition at 128 µg/disc: 11.8 mm
[4]
  MIC: 16 µg/mL (≈ 35.8 µM)
  MFC: 64 µg/mL (≈ 143 µM)
[5]
  zone of inhibition at 128 µg/disc: 20.1 mm
[6]
  MIC: 128 µg/mL (≈ 287 µM)
  MBC: 256 µg/mL (≈ 573 µM)
[7]
  zone of inhibition at 128 µg/disc: 21.1 mm
[8]
  zone of inhibition at 128 µg/disc: 15 mm
[9]
  Ratio: 4
[10]
  MIC: 128 µg/mL (≈ 287 µM)
  MBC: 128 µg/mL (≈ 287 µM)
[11]
  Ratio: 2
[13]
  zone of inhibition at 128 µg/disc: 19.1 mm
[14]
  MIC: 64 µg/mL (≈ 143 µM)
  MBC: 128 µg/mL (≈ 287 µM)

## O=[N+]([O-])c1ccc(/C(Cn2nnc3ccccc32)=N\Nc2nc(-c3cc(C(F)(F)F)cc(C(F)(F)F)c3)cs2)cc1
[1]
  MBC99.9: inactive
  MIC: inactive
[2]
  MIC: 128 µg/mL (≈ 216 µM)
  MFC: 256 µg/mL (≈ 433 µM)
[3]
  diameter of the inhibition zone (DIZ): inactive
[4]
  MIC: 32 µg/mL (≈ 54.1 µM)
  MFC: 64 µg/mL (≈ 108 µM)
[5]
  diameter of the inhibition zone (DIZ): inactive
[6]
  MBC99.9: inactive
  MIC: inactive
[7]
  zone of inhibition at 128 µg/disc: 19 mm
[8]
  zone of inhibition at 128 µg/disc: 15 mm
[9]
  Ratio: 2
[10]
  MIC: 128 µg/mL (≈ 216 µM)
  MBC: 256 µg/mL (≈ 433 µM)
[11]
  Ratio: 2
[12]
  diameter of the inhibition zone (DIZ): inactive
[13]
  zone of inhibition at 128 µg/disc: 17.9 mm
[14]
  MBC99.9: inactive
  MIC: inactive

## Fc1ccc(-c2csc(N/N=C(/Cn3nnc4ccccc43)c3cc(C(F)(F)F)cc(C(F)(F)F)c3)n2)cc1
[1]
  MIC: 32 µg/mL (≈ 56.7 µM)
  MBC: 64 µg/mL (≈ 113 µM)
[2]
  MIC: 32 µg/mL (≈ 56.7 µM)
  MFC: 128 µg/mL (≈ 227 µM)
[3]
  diameter of the inhibition zone (DIZ): inactive
[4]
  MIC: 32 µg/mL (≈ 56.7 µM)
  MFC: 64 µg/mL (≈ 113 µM)
[5]
  zone of inhibition at 128 µg/disc: 24.3 mm
[6]
  MBC99.9: inactive
  MIC: inactive
[7]
  zone of inhibition at 128 µg/disc: 18.4 mm
[8]
  diameter of the inhibition zone (DIZ): inactive
[9]
  Ratio: 2
[10]
  MBC99.9: inactive
  MIC: inactive
[11]
  Ratio: 4
[12]
  diameter of the inhibition zone (DIZ): inactive
[13]
  zone of inhibition at 128 µg/disc: 16.8 mm
[14]
  MBC99.9: inactive
  MIC: inactive
